High-throughput results from PubChem.
Most compounds without a hit are left out; they make up all but 1.8% or so of the library.
Gli-Sufu antag = Gli-Sufu pathway antagonists, primary screen, luciferase luminescence, Sufu-KO-LIGHT cells, uHTS. AID 588413, 2011. inhibition, % at 5 µM. 340,000 compounds, 0.74% hits. Sufu-KO-LIGHT fibroblasts, Gli luciferase reporter luminescence;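 active = inhibition above about 55%, limit read from the data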;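 also: 0% = DMSO-treated cells and 100% = wells with medium but no cells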
Jurkat NFkB inh = inhibitors of induced NF-kB luciferase reporter, primary screen, TCR NF-kB activation inhibitor project, cell-based, luminescence, uHTS; Jurkat, PMA/ionomycin-induced NF-kB luciferase reporter; inhibition, % at 4 µM; 330,000 compounds, 0.53% hits; in the data active = inhibition above about 50%
697 NFkB inh = inhibitors of PMA/ionomycin-induced NF-kB reporter, 697 cells, primary screen, B-cell NF-kB inhibitor project, cell-based, luminescence, uHTS; inhibition, % at 4 µM; 330,000 compounds, 0.33% hits; AID 435022, 2010; 697 B-cell NF-kB luciferase reporter, 16 h; in the data active = inhibition above about 35%
TAG inh = inhibitors of triacylglycerol accumulation, primary screen, cell-based, uHTS, fluorescence, H9c2; H9c2 cells, Nile Red lipid (TAG) fluorescence; cells loaded with 200 µM oleic acid; inhibition, % at 12.5 µM; 230,000 compounds, 0.66% hits;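 active = pattern-corrected inhibition of lipid staining of at least 50% with the nuclear-stain viability signal not falling by more than 50%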;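 also: 0% = DMSO wells and 100% = triacsin C control wells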
Lipid droplet = inhibitors of hepatocyte lipid droplet formation, primary screen, imaging, high-throughput imaging, BODIPY stain; 240,000 compounds, 0.4% hits; inhibition, % at 6.5 µM; AID 1656, 2009; AML12 mouse hepatocytes, oleate lipid droplets;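 active = lipid droplet intensity inhibited by at least 50%, with more than 500 cells counted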
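Assay system: AML12 mouse liver cells | Compound dosing: One dose, 6.5 µM compound | Read-out basis: Droplet intensity reduction, % inhibition | Measured by: Fluorescence imaging, 20x objective, two fields per well | Schedule: Overnight treatment with compound plus oleate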
hiPSC survival = enhancers of single-cell hiPSC survival, primary screen, ATPlite luminescence; 100% = ROCK inhibitor wells, 0% = DMSO; survival enhancement, % at 20 µM; 360,000 compounds, 0.044% hits; AID 602274, 2012; in the data active = survival enhancement above about 18%;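 also: cells exposed to compounds for 16 hours before the ATP read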
An asterisk follows results filed as active; ? = inconclusive; . = not tested or not shown.

SMILES	Gli-Sufu antag	Jurkat NFkB inh	697 NFkB inh	TAG inh	Lipid droplet	hiPSC survival
CCOc1c(Cl)cc(CNc2ccc(N3CCCC3)cc2)cc1OC	2	.	.	60*	-23	5
Cc1ccc(NC2=C(NCCO)C(=O)c3ccccc3C2=O)cc1	-2	-35	-53	.	59*	-1
CC(=O)Nc1ccc(Sc2ccc([N+](=O)[O-])o2)cc1	1	.	.	63*	.	-4
Cc1cc(C(=O)NC2CCCc3c2cnn3-c2ccc(C(C)(C)C)cc2)nn1C (stereo unspecified)	58*	39	19	-16	-7	0
CCCCn1c(N)c(N(Cc2ccccc2OC)C(=O)C(C)Oc2ccc(Cl)cc2)c(=O)[nH]c1=O (stereo unspecified)	3	12	-12	-15	0	0
COc1ccc(-c2nc(N/N=C(\C)c3ccc(O)cc3)c3ccccc3n2)cc1	-24	-18	-20	55*	6	0
CCOc1cc2nc(-c3ccc(OC)c(OC)c3)nc(NCCCN3CCOCC3)c2cc1OC	2	-8	31	56*	26	-2
CCOC(=O)c1cnc(-n2nc(C)cc2C)nc1NC1CCCCC1	82*	6	-9	-32	.	8
O=C(CCl)Nc1cccc(S(=O)(=O)NC2=NCCCCC2)c1	17	9	-12	57*	.	0
COc1ccc(NC(=O)c2cc(-c3cccc(OC)c3)on2)cc1	6	-3	11	-14	-4	0
COc1ccc(C(=O)COC(=O)Cn2[nH]c(=O)c3ccccc3c2=O)c(OC)c1	-9	13	2	11	.	0
CN1/C(=C\C=C2/SC(=S)NC2=O)C(C)(C)c2ccccc21	71*	29	-42	-72	-32	-2
CCN1/C(=C/c2ccc3cc(C)cc(C)c3[n+]2CC)Sc2cc(C)ccc21	90*	.	.	-95	-56	-5
O=C(N/N=C(\c1ccccc1)c1ccccn1)c1cccc([N+](=O)[O-])c1	91*	48	8	55*	-30	-4
CN1CCN(c2cc3c(c4c2[nH]c2ccccc24)C(=O)CC(C)(C)C3)CC1	10	5	11	54*	.	-1
CCN1CCN(Cc2ccc(NC(=O)c3ccc(C)c(NC(=O)c4c[nH]c5cc(C(F)(F)F)ccc5c4=O)c3)cc2C(F)(F)F)CC1	6	-23	8	139*	4	-2
N/C(=N\NS(=O)(=O)c1ccc(Cl)cc1)c1ccccn1	1	0	16	4	.	0
CC(C)NC(=O)OC1CC2CC1[C@H]1CCCCN1C2=O (stereo partly specified)	.	.	.	.	.	0
Cc1cc(C(=O)COC(=O)c2ccccc2O)c(C)n1Cc1cccs1	81*	27	1	.	-3	-4
O=C1CCc2cc(NS(=O)(=O)c3ccccc3)cc3c2N1CC3	12	-19	10	-5	.	0
CC(C)[C@H](N)c1nnc(SCc2ccc(Cl)cc2)o1	3	-7	-11	.	.	1
COc1ccc(Br)cc1/C=C/C(=O)Nc1ccc2ccccc2c1	1	-23	-5	.	52*	2
C(C#CCCCCCCCCC[n+]1ccccc1)#CCCCCCCCCC[n+]1ccccc1	87*	.	.	-5	-54	-4
CC1(C)CC(=O)C=C(C#CC2(O)CCCCC2)C1	.	.	.	56*	.	-5
CC(C)CCNC(=O)c1onc(CSc2ccc(F)cc2)c1C(=O)NCCC(C)C	10	-15	-39	-13	.	21*
SMILES	Gli-Sufu antag	Jurkat NFkB inh	697 NFkB inh	TAG inh	Lipid droplet	hiPSC survival
CCN1C(=NCC2CC2)N[C@@H](c2cccc(C(F)(F)F)c2)C(C(=O)OC)=C1C	96*	6	-8	8	-15	-3
OC(c1ccccc1)C(NCCNCc1ccccc1)c1ccccc1 (stereo unspecified)	9	.	.	-14	.	-3
CCN(CC)CCNC(CC(=O)Nc1ccc(Cl)cc1Cl)C(=O)O (stereo unspecified)	0	-9	16	7	63*	2
COC(=O)c1sc2cc([N+](=O)[O-])cc(SCC(C)C)c2c1N	2	-15	-18	.	56*	-1
CC(=O)NC(c1cccc([N+](=O)[O-])c1)c1ccc2cccnc2c1O (stereo unspecified)	.	49	-21	.	-35	0
COc1ccc(CNC(=O)CN(C(=O)CCC(=O)Nc2ccccn2)c2ccc3c(c2)OCO3)cc1	9	5	-6	.	10	1
O=C1CC(c2ccccc2)CC(O)=C1C=Nc1ccccc1 (stereo unspecified)	23	-6	3	.	4	0
CC(=NNC(=S)Nc1ccccc1Cl)c1ccccn1	93*	.	.	-35	.	-2
Cc1ccc2nc(SCC(=O)N3CCC(C)CC3)nc(=O)n2c1	-9	-5	-8	0	.	0
CCOC(=O)[C@]12CCCC=C1N(Cc1ccco1)C(=O)[C@H](CC(=O)NCCCOC)C2	.	.	.	.	.	1
CC1=CC(C)(C)Nc2ccc(OS(=O)(=O)c3ccc(C)cc3)cc21	2	1	13	.	.	-1
Cn1c(=O)cc(OCCCC(=O)Nc2cccc(Cl)c2)c2ccccc21	.	.	.	35	.	21*
COCCCNC(=O)C[C@H]1C[C@H](C(=O)N2CCCCC2)[C@@]2(CCc3ccccc3)c3[nH]c4ccc(Cl)cc4c3CCN2C1=O	12	.	3	27	.	-3
CCOc1ncccc1C(=O)Nc1nc(SC)ns1	-34	-23	-31	6	9	1
CCCCNC(=O)Cc1ccc(C)cc1	-13	-3	26	.	-2	0
CC(OC(=O)c1ccc(S(=O)(=O)N2CCCCC2)cc1)C(=O)Nc1ccc(C(N)=O)cc1 (stereo unspecified)	3	19	-2	12	.	40*
O=C(Nc1ccncc1)c1cc(S(=O)(=O)N2CCCC2)ccc1Cl	-5	2	-24	-17	.	47*
COc1cc(NC(=O)c2ccno2)cc(C(=O)Nc2cccc(C(F)(F)F)c2)c1	18	-4	18	-2	14	-2
CCOC(=O)Cn1c(S(=O)(=O)Cc2ccc(F)cc2)nc(-c2ccccc2)c1-c1ccccc1	11	-23	-96	.	.	-2
O=C(Nc1nccs1)c1ccc(Br)s1	-44	-27	-46	.	-16	1
CCCCCCCCCCOC(=O)Cn1c(COc2ccccc2)[n+](C)c2ccccc21	62*	8	-3	.	-112	0
Cc1cc(Nc2ccc(Cl)cc2)nc(NCc2ccccc2)n1	46	25	-19	.	4	-2
COC(=O)Nc1nc(-c2ccccc2)c(C(=O)c2ccccc2)s1	19	41	-16	65*	?	0
CCC(=O)N1N=C(c2cccs2)CC1c1ccc(OC)cc1 (stereo unspecified)	4	-9	-29	.	-2	0
